Rows were chosen to be rich in hits. Some 2.3% of all compounds tested hit in one or more screens of this group.
TRPC6 inh: mouse TRPC6 channel inhibitors, primary screen, cell-based, HEK293, membrane potential dye | actives 1.1% (n = 310,000) | Short transient receptor potential channel 6 (Mus musculus), Q61143 | ACh-evoked depolarization; active compounds read low | B-score at 10 µM;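 active = B-score under library mean minus 3 SD, initial fluorescence not abnormally high, positive integrated signal ratio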;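 note: B-score derived from integrated fluorescence ratio over the kinetic read; more negative B-score means stronger inhibition of depolarization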
TRPC4 act: activators of mouse TRPC4 channel, primary screen, Fluo4 calcium, HEK293 TRPC4beta/mu-opioid cells; B-score at 10 µM; Fluo4 calcium fluorescence; active compounds read high; Short transient receptor potential channel 4 (Mus musculus), Q9QUQ5; AID 2237, 2010; actives 0.49% (n = 310,000);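 active = B-score above 5 SD of library B-scores, and initial fluorescence ratio not above library mean plus 5 SD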;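 note: positive B-score marks a calcium rise read as TRPC4 activation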
Target sequence (Q9QUQ5 whole entry, looked up): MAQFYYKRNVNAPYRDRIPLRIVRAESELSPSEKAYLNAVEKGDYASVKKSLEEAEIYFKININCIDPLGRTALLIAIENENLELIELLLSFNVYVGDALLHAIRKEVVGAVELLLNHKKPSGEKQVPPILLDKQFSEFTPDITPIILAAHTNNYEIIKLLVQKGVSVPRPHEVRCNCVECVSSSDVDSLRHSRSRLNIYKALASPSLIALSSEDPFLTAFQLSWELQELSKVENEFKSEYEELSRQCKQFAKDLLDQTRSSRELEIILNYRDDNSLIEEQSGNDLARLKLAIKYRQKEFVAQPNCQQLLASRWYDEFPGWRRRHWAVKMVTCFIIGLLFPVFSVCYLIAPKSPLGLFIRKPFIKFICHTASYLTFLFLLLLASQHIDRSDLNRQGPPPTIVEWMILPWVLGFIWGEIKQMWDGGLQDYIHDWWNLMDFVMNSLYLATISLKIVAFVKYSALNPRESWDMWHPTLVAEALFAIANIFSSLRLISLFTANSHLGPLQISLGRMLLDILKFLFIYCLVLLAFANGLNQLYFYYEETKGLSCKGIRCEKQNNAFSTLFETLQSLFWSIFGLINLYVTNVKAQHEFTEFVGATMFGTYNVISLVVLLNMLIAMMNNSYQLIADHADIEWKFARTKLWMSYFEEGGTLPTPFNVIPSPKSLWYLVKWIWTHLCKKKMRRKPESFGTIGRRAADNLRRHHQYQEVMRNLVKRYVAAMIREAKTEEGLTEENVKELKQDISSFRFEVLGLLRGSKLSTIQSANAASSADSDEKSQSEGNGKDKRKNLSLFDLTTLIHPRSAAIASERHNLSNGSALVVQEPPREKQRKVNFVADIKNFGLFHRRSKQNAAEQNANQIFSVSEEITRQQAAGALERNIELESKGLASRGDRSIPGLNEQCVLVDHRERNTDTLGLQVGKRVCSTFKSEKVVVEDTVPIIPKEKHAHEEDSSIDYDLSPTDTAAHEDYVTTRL
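system = HEK293 cells stably co-expressing mouse TRPC4beta and mu-opioid receptor | schedule = Fluo4 dye loading 45 min at room temperature, 110 s recording | measure = B-scored integrated calcium fluorescence ratio | signal = Fluo4 calcium-sensitive dye fluorescence, kinetic, 1 Hz baseline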
TRPC6 activator: mouse TRPC6 channel activators, primary screen, cell-based, HEK293, membrane potential dye; B-score at 10 µM; Short transient receptor potential channel 6 (Mus musculus), Q61143; actives 0.13% (n = 310,000); HEK293-TRPC6 membrane potential dye fluorescence; active compounds read high;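 active = B-score of the integrated fluorescence ratio above library mean plus 3 SD, and starting fluorescence ratio within library mean plus 5 SD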;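 note: higher score means more depolarization so channel activation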
TRPC4 inh: inhibitors of mouse TRPC4 channel, primary screen, Fluo4 calcium, HEK293 TRPC4beta/mu-opioid cells. Short transient receptor potential channel 4 (Mus musculus), Q9QUQ5. DAMGO-evoked Fluo4 calcium flux; active compounds read low. B-score at 10 µM. actives 0.39% (n = 300,000). AID 2247, 2010;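 active = B-score over 3 SD under the library average, no early fluorescence shift, positive overall ratio signal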
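Material: HEK293 cells with stable TRPC4beta plus mu-opioid receptor expression; probe or stimulus: DAMGO in two steps, submaximal then maximal; technique: Fluo4 calcium fluorescence by kinetic imaging, 5 s 1 Hz baseline; measure: integrated fluorescence ratio relative to baseline, converted to per-well B score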
TRPC4 PAM: positive allosteric modulators of TRPC4, primary screen, cell-based, mouse TRPC4beta, HEK293 mu-opioid, Fluo-4 calcium. actives 0.42% (n = 310,000). B-score at 10 µM. DAMGO EC20, Fluo-4 Ca2+ flux; active compounds read high. AID 2227, 2009;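 active = B-score of calcium response area above 5 SD of library B-scores, with initial fluorescence ratio within 5 SD of library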;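 note: B-score of integrated fluorescence ratio over time as area under calcium response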
The depositor's hits bear a star; i = inactive.

SMILES	TRPC6 inh	TRPC4 act	TRPC6 activator	TRPC4 inh	TRPC4 PAM
CC(C)CC(NC(=O)C1CCCCC1)C(=O)N1CCC2(CC1)OCCO2 (stereo not drawn)	i	i	i	i	i
Brc1ccc(CN2CCNCC2)s1	i	i	i	i	14*
CCOC(=O)C1(c2ccccc2)CCN(CC(=O)Nc2ccc(C)cc2)CC1	i	i	i	-8*	i
COc1ccc(NP(=O)(Nc2ccc(OC)cc2)Oc2ccccc2)cc1	i	i	i	i	12*
CCOc1cc2c(cc1OCC)-n1cccc1C(c1ccccc1OC)NC2 (stereo not drawn)	i	i	i	i	i
Cc1ccc(-n2cc(CNC(C)Cc3cnccn3)c(-c3cccc(C)c3)n2)cc1 (stereo not drawn)	i	143*	i	i	i
Cc1c(P(=S)(c2ccccc2)c2ccccc2)[n+]2ccccc2n1C	i	i	i	i	i
CCC[N+]12CCC(CC1)C(C(O)(c1ccccc1)c1ccccc1)C2 (stereo not drawn)	i	i	i	i	i
O=[N+]([O-])c1cc2c(cc1CNCCc1ccc3c(c1)OCO3)OCO2	i	90*	i	-8*	i
CN1CCN(c2ccc([N+](=O)[O-])c(Sc3nncn3C)c2)CC1	i	i	i	i	i
Clc1ccc2c(c1)C(OC1CN3CCC1CC3)c1ccccc1CS2 (stereo not drawn)	i	i	i	i	i
N#Cc1ccc(N2CCNCC2)c(F)c1	i	53*	i	i	i
CCc1nccc2c1[nH]c1ccccc12	i	i	i	-6*	i
CCCNC(=O)N1[C@H]2CC[C@@H]1C(C(=O)OC)=C(c1ccccc1)C2	i	i	i	i	i
CCc1nc(N2CCNCC2)c(C#N)c2c1CSC(C)(C)C2	i	i	i	i	i
CCC1=Nc2cc(C(=O)N3CCC4(CC3)OCCO4)ccc2Sc2ccc(C)cc21	i	i	i	-6*	i
Cc1ccc(CN2C3CCCC2CC(NC(=S)NCc2ccccc2)C3)cc1 (stereo not drawn)	i	i	i	-8*	i
CCC1(c2ccc(N)cc2)CCC(=O)NC1=O (stereo not drawn)	i	i	i	i	i
CCNC(=O)[C@H]1O[C@@H](n2cnc3c(N)ncnc32)[C@H](O)[C@@H]1O	i	49*	i	i	i
Cc1c(CCN)ccc2c1[nH]c1ccccc12	i	i	i	i	19*
CCOC(=O)C1(CCc2ccccc2)CCN(Cc2cccc3c2OCO3)CC1	i	i	i	-6*	i
COC(=O)C1=C(c2cccc(OC)c2OC)C[C@@H]2CC[C@H]1N2C(=O)NC1CCCCC1	i	i	i	i	i
COc1cc(OC)c(OC)cc1CNCCc1cccc(F)c1	i	i	i	i	i
COc1cc(OC)c(OC)cc1CNCCc1ccc(OC)c(OC)c1	i	i	i	i	i
Cc1ccc2[nH]c(C)c(CCNCc3cccnc3)c2c1	i	i	i	i	i
SMILES	TRPC6 inh	TRPC4 act	TRPC6 activator	TRPC4 inh	TRPC4 PAM
CCOC(=O)C1(CCOc2ccccc2)CCN(Cc2ccccc2OC)CC1	i	i	i	i	i
COc1ccc(C(=O)C2CCCN(Cc3ccc(C)s3)C2)c(OC)c1 (stereo not drawn)	i	i	i	i	i
Cc1cccc(OP(=O)(Nc2cccnc2)Oc2cccc(C)c2)c1	i	i	i	i	11*
COc1cc(C(=O)OC2C[C@H]3CC[C@@H](C2)N3C)ccc1O (stereo partly drawn)	i	i	i	i	i
Cc1cc(N2CCNCC2)nc2ccccc12	i	i	i	i	13*
O=[N+]([O-])c1ccc(N2CCNCC2)c(Cl)c1	i	48*	i	i	20*
COc1ccc(CNCCc2cccc(F)c2)c2ccccc12	i	57*	i	i	i

High-throughput results from PubChem.
